From the RNAGym collection of RNA variant scans (doi:10.1038/nmeth.2970) come the findings set out here.

B1: NELF-E aptamer (parent)
chain: CCCAACGACUGCCGAGCGAGAUUACGCUUGAGCGCCCCACUGAGGAUGCCCACGGGCGAUUGGGGCACGG

The variants in the data set derive from B1. Kind of data set: HiTS-RAP. The conditions noted are these: with NELF-E (Drosophila). The essentials: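 Kd came from weighted Hill fits to the first binding curve, with intensities normalised to sequencing intensity and averaged per sequence, keeping only fits whose variance was below 1,000,000. That curve was imaged on an Illumina GAIIx flowcell, where sequenced aptamer DNA templates with a T7 promoter and ter site had been transcribed in situ by T7 RNA polymerase and halted by GST-Tus (30 minutes, 37°C). Before each image, clusters equilibrated for 30 minutes at room temperature with NELF-E-mOrange at 0.064 to 1000 nM in HEPES binding buffer.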
Broadly, the Kd is a measure of binding affinity in units of concentration. As to A5G G64A, the dissociation constant (Kd) was found to be 8.07 nM.

In the case of A5G G26A, the dissociation constant Kd was 5.29 nM.

With A5G G26U, the dissociation constant Kd was determined as 7.39 nM.

With A5G U29A, the dissociation constant (Kd) came out at 6.04 nM.

As to A4U G30A, the dissociation constant (Kd) was determined as 3.77 nM.

On to A5G G14U, for which the dissociation constant (Kd) was 6.38 nM.

For the variant A5G G14A, the equilibrium dissociation constant (Kd) turned out to be 6.54 nM.

A5G G30A: the dissociation constant (Kd) was found to be 5.43 nM.

Consider A4G G16U, for which the dissociation constant Kd was 6.47 nM.

In the case of A4G G16A, the equilibrium dissociation constant (Kd) came out at 6.14 nM.

On to A4G G30U, for which the Kd worked out at 5.76 nM.

Take A4G G30A: the dissociation constant (Kd) stood at 4.89 nM.

As to A4U G7U, the dissociation constant (Kd) came out at 6.61 nM.

As to A4G G48A, the dissociation constant (Kd) came to 11 nM.

On to A4G G48U, for which the equilibrium dissociation constant (Kd) turned out to be 8.36 nM.

On to A4U G18A, for which the dissociation constant Kd is 4.13 nM.

In the case of A4G G54U, the dissociation constant Kd worked out at 6.61 nM.

Turning to A4G G54A, the Kd is 14.1 nM.

Take A4G C25G: the Kd is 5.98 nM.

On to A4G C25A, for which the Kd is 6.24 nM.

A4G C25U: the Kd came to 6.15 nM.

For the variant A5C G7U, the Kd was 7.5 nM.

Turning to A5G U10C, the Kd worked out at 4.79 nM.

Take A5G U10G: the Kd was 5.47 nM.

For A5G U10A, the Kd was found to be 4.67 nM.

A4U A39U: the dissociation constant (Kd) was found to be 31.1 nM.

In the case of A4U A39G, the Kd amounted to 10.9 nM.

On to A5G, for which the Kd came to 5.54 nM.

A5C: the Kd stood at 6.55 nM.

For A5G G18A, the dissociation constant (Kd) is 5.15 nM.

Consider A5G G18U, for which the equilibrium dissociation constant (Kd) amounted to 6.11 nM.

As to A4G G65C, the dissociation constant (Kd) was found to be 16.2 nM.

For A4G G65A, the Kd stood at 5.5 nM.

As to A4G G65U, the Kd stood at 6.71 nM.

For A4G C57G, the Kd came out at 7.07 nM.

Take A4G C57U: the dissociation constant (Kd) was found to be 5.88 nM.

Regarding A4U C37U, the Kd turned out to be 9.84 nM.

With A4U C37A, the Kd came to 13 nM.

Turning to A4U A52U, the equilibrium dissociation constant (Kd) worked out at 20.1 nM.

For A4U A52G, the Kd turned out to be 4.05 nM.

In the case of A4G C12A, the Kd is 5.36 nM.

Regarding A4G C12U, the Kd is 5.25 nM.

With A4G C12G, the Kd was determined as 5.9 nM.

Consider A5G C6G, for which the equilibrium dissociation constant (Kd) came to 5.46 nM.

On to A5G C6U, for which the Kd was 5.92 nM.

For the variant A5G C6A, the Kd stood at 6.25 nM.

As for A5G U28G, the Kd turned out to be 7.79 nM.

Turning to A5G U28C, the Kd is 10.2 nM.

Consider A5G C17U, for which the equilibrium dissociation constant (Kd) worked out at 6.29 nM.

Regarding A5G C17G, the dissociation constant Kd worked out at 5.22 nM.

As to A4U A5G, the dissociation constant Kd was 5.88 nM.

Turning to A4U A5U, the Kd turned out to be 4.82 nM.

With A4G C37A, the Kd was 12.3 nM.

In the case of A4G C37G, the dissociation constant (Kd) amounted to 6.99 nM.

With A4G C37U, the Kd was determined as 13.2 nM.

On to A5G A31G, for which the Kd turned out to be 7.69 nM.

Regarding A5G A31U, the dissociation constant (Kd) was 5.74 nM.

A5G G54A: the Kd was 12.9 nM.

With A5G G42A, the equilibrium dissociation constant (Kd) was 27.1 nM.

Turning to A4G A46G, the Kd stood at 37.6 nM.

Turning to A4G A46U, the equilibrium dissociation constant (Kd) was 72.7 nM.

As to A4G A39G, the Kd came to 10.6 nM.

Consider A4G A39C, for which the Kd is 30.7 nM.

As to A4G A39U, the dissociation constant (Kd) stood at 25.9 nM.

As for A4U U10A, the Kd worked out at 4.41 nM.

A4U U10C: the dissociation constant Kd amounted to 6.91 nM.

For the variant A4U U10G, the equilibrium dissociation constant (Kd) is 5.45 nM.

Regarding A4U U61A, the Kd was 22.7 nM.

As to A4U U61C, the equilibrium dissociation constant (Kd) worked out at 74.2 nM.

As for A5C C9G, the Kd amounted to 7.82 nM.

For the variant A5G A67U, the dissociation constant Kd was 7.84 nM.

As for A5G A67G, the Kd came out at 6.71 nM.

For the variant A5C C13G, the equilibrium dissociation constant (Kd) amounted to 6.73 nM.

For A4U A21U, the Kd is 6.22 nM.

Take A4U A21G: the Kd turned out to be 5.7 nM.

Turning to A4U A15G, the dissociation constant Kd is 5.02 nM.

Regarding A4U A15U, the Kd stood at 6.22 nM.

Regarding A5G G56A, the dissociation constant (Kd) was found to be 11.2 nM.

On to A5G G56U, for which the Kd amounted to 7.96 nM.

In the case of A5G A43G, the Kd stood at 25.6 nM.

In the case of A5G A43U, the equilibrium dissociation constant (Kd) came out at 33.6 nM.

Turning to A4U U28C, the Kd is 7.47 nM.

On to A4U U28A, for which the Kd amounted to 5.47 nM.

On to A4U G55A, for which the dissociation constant (Kd) was determined as 8.55 nM.

For A4U G32A, the Kd worked out at 5.67 nM.

For the variant A4U G11A, the equilibrium dissociation constant (Kd) is 4.95 nM.

A4U G11U: the equilibrium dissociation constant (Kd) came to 6.41 nM.

On to A4G A43C, for which the Kd turned out to be 90.1 nM.

Take A4G A43G: the Kd was determined as 22.2 nM.

Turning to A4G A43U, the equilibrium dissociation constant (Kd) turned out to be 57 nM.

Take A4G U41C: the Kd was 73 nM.

Consider A4G U41A, for which the Kd came to 73.6 nM.

A4G U41G: the Kd worked out at 5.56 nM.

Turning to A4G C36A, the Kd amounted to 7.98 nM.

Regarding A4G C36U, the equilibrium dissociation constant (Kd) stood at 7.32 nM.

Turning to A4G C36G, the dissociation constant Kd worked out at 10.4 nM.

On to A5G A21G, for which the dissociation constant Kd was 5.66 nM.

Consider A5G A21U, for which the Kd came out at 6.3 nM.

Regarding A4G C35U, the equilibrium dissociation constant (Kd) was 13.5 nM.

Take A4G C35A: the dissociation constant (Kd) amounted to 9.55 nM.

As to A4U A43G, the Kd was 40 nM.

As for A5G A52U, the dissociation constant Kd amounted to 17 nM.

For A5G A52G, the Kd is 4.26 nM.

With A4G C51U, the dissociation constant Kd is 7.58 nM.

Consider A4G C51A, for which the equilibrium dissociation constant (Kd) is 9.97 nM.

With A4G C51G, the dissociation constant (Kd) stood at 4.36 nM.

As to A4G C66G, the Kd amounted to 5.69 nM.

Consider A4G C66U, for which the equilibrium dissociation constant (Kd) came to 5.13 nM.

For A4G C33U, the dissociation constant Kd is 5.81 nM.

In the case of A4G C33G, the Kd worked out at 5.81 nM.

For A4G C33A, the Kd amounted to 5.4 nM.

For A5G C51U, the Kd stood at 7.39 nM.

As for A4G C6U, the Kd was 6.08 nM.

With A4G C6G, the Kd turned out to be 5.28 nM.

For the variant A4G C6A, the dissociation constant Kd worked out at 6.8 nM.

For the variant A4G G63A, the Kd was 15.1 nM.

For A4G G63U, the Kd is 11.1 nM.

In the case of A4G G63C, the Kd was 28.6 nM.

A5G A15G: the dissociation constant Kd turned out to be 6.77 nM.

For A5G A15U, the dissociation constant Kd stood at 7.04 nM.

With A5C A8G, the Kd came to 6.78 nM.

On to A5C A8C, for which the equilibrium dissociation constant (Kd) stood at 8.75 nM.

Take A5C A8U: the Kd turned out to be 8.29 nM.

As to A5G G20U, the Kd was found to be 6.78 nM.

For A5G G20A, the Kd was determined as 6.58 nM.

With A5G G62A, the dissociation constant (Kd) stood at 13.5 nM.

Consider A4G G20A, for which the Kd is 5.15 nM.

On to A4G G20U, for which the Kd was found to be 7.1 nM.

A5G G45A: the Kd came out at 21.9 nM.

Consider A5G G45U, for which the dissociation constant Kd came to 7.32 nM.

As to A4G G56U, the Kd was 6.06 nM.

With A4G G56A, the Kd came to 9.42 nM.

A5C G16U: the dissociation constant Kd amounted to 8.04 nM.

A5G C36U: the equilibrium dissociation constant (Kd) was determined as 6.13 nM.

On to A4U C17U, for which the Kd was determined as 5.01 nM.

Regarding A4U C17G, the Kd stood at 5.58 nM.

In the case of A5G A24G, the Kd came to 6.27 nM.

Regarding A4G G64A, the dissociation constant (Kd) amounted to 8.61 nM.

With A4G G64C, the Kd came to 7.19 nM.

As to A4G G64U, the equilibrium dissociation constant (Kd) came to 7.6 nM.

A4U U47A: the Kd stood at 12.5 nM.

On to A4U U47G, for which the Kd amounted to 6.26 nM.

On to A5G A39G, for which the dissociation constant (Kd) was found to be 13.2 nM.

As for A5G A39C, the Kd amounted to 22.3 nM.

For A5G A39U, the dissociation constant Kd is 34.5 nM.

As to A4U G20U, the Kd was found to be 6.62 nM.

On to A4G G34C, for which the Kd came to 10.8 nM.

As for A4G G34U, the Kd came out at 6.59 nM.

With A4G G34A, the equilibrium dissociation constant (Kd) amounted to 7.45 nM.

As for A5G C9G, the equilibrium dissociation constant (Kd) is 5.97 nM.

As for A5G C9U, the Kd was 6.36 nM.

On to A4G G18A, for which the Kd came out at 5.38 nM.

Take A4G G18U: the Kd came to 5.96 nM.

Consider A5G G48A, for which the dissociation constant Kd was determined as 12.6 nM.

With A5G G34A, the Kd came out at 5.89 nM.

As for A4U A59G, the equilibrium dissociation constant (Kd) amounted to 70.4 nM.

Consider A4U G62A, for which the Kd worked out at 13.5 nM.

On to A5C G14U, for which the dissociation constant (Kd) came to 6.73 nM.

On to A4G G32A, for which the dissociation constant Kd turned out to be 5.33 nM.

Turning to A4G G32U, the dissociation constant (Kd) amounted to 5.95 nM.

A5C U10G: the Kd came out at 6.68 nM.

Take A4G U29A: the Kd was determined as 5.44 nM.

Turning to A4G U29C, the Kd was determined as 6.03 nM.

In the case of A4G U29G, the Kd was found to be 5.5 nM.

Consider A4G U28G, for which the dissociation constant Kd came out at 6.58 nM.

On to A4G U28A, for which the Kd is 4.59 nM.

On to A4G U28C, for which the Kd was found to be 9.05 nM.
